Most compounds without a hit are left out; they make up all but 1.3% or so of the library.
HCV NS3 hel inh: HCV NS3 helicase inhibition; NS3 helicase DNA unwinding, Cy5 molecular beacon fluorescence; hit rate 0.56% among 290,000; inhibition, % at 10.9 µM;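 active means inhibition above the mean of all tested compounds plus 3 SD, set per campaign, cut at about 35% in these data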;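 further: 0% = DMSO wells and 100% = thioflavine S control wells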
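Test system: hepatitis C virus NS3 helicase domain fragment enzyme. Also added: annealed dual-labelled DNA beacon duplex, ATP-started. Timing: 60 min unwinding reaction at 25 °C after ATP addition. Technique: Cy5 fluorescence. Measure: % inhibition of unwinding.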
core dimer inh: HCV core protein dimerization inhibition. TR-FRET GST/Flag-core106 dimerization, 1536-well. hit rate 0.33% among 300,000. inhibition, % at 5 µM;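 active means inhibition above the mean of all tested compounds plus 3 SD, set per screening campaign, cut at about 45% in these data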
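Assay system: GST-tagged and Flag-tagged HCV core protein residues 1-106 / Times: compound-protein-antibody incubation 4 h at 22.5 °C / Signal: time-resolved FRET, ex 340 nm, em 617 and 671 nm / Evaluation: % inhibition based on acceptor/donor emission ratio / Benchmarks: wells lacking GST-core106 and wells with excess unlabelled core106 / Repeats: singlicate, one well per compound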
Tb MetRS inh: Trypanosoma brucei MetRS inhibition | purified T. brucei MetRS, ATP depletion, Kinase-Glo luminescence | inhibition, % at 11.9 µM | hit rate 0.4% among 360,000 | AID 624268;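 active means inhibition above a per-plate cutoff of the control wells' mean inhibition plus 3 SD, cut at about 5.5% in these data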;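 further: 0% = DMSO wells median and 100% = median of wells with control inhibitor compound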
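Material: T. brucei methionyl-tRNA synthetase, purified; reagent: substrates ATP, L-methionine and bulk Escherichia coli tRNA; dosing: 11.9 µM single point; timing: 15 min plus 2 h at 25 °C; detection: luminescence of leftover ATP; evaluation: % inhibition; control set: DMSO-only wells as low control; replicates: singlicate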
Hep lipid drop: hepatic lipid droplet formation modulation | AML12 mouse hepatocytes, oleate lipid droplets, BODIPY imaging | hit rate 0.4% among 240,000 | inhibition, % at 6.5 µM;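 active means lipid droplet intensity inhibited by at least 50%, with more than 500 cells counted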
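System: AML12 hepatocytes (mouse). Probe or stimulus: oleic acid at 100 µM to induce lipid droplet formation. Times: overnight treatment with compound plus oleate. Detection: Image-based BODIPY and DAPI two-channel analysis. Evaluation: percent inhibition of filter-corrected integrated lipid droplet intensity per well.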
Lipid drop inh: hepatic lipid droplet formation inhibition, confirmed | shares compounds with Hep lipid drop | AML12 mouse hepatocytes, BODIPY lipid droplet imaging; droplets induced with 100 µM oleic acid | inhibition, % at 5.2 µM | hit rate 65% among 870 | AID 463183;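 active means inhibition of lipid droplet metric at least 50%, with more than 300 cells in each of four replicates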;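 further: plate controls were DMSO with oleic acid for no effect and 5 µM Triacsin-C for full effect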
AML12 cytotox: toxic to AML12 mouse hepatocytes in counter-screen | shares compounds with Hep lipid drop | DAPI nuclear morphology cytotoxicity imaging; hits give high values; cells fed 100 µM oleate overnight | z-score at 5 µM | hit rate 3% among 870 | AID 463200; in the data active means z-score above about 6.3;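 further: compound exposure lasted overnight at 37 °C before fixation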
AML12 tox ATP: AML12 hepatocyte cytotoxicity, confirmed; shares compounds with Hep lipid drop; AML12 mouse hepatocyte viability, ATP luminescence; cells loaded with 100 µM oleic acid; cytotoxicity, % at 50 µM; 530 tested, under 10 active;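 active means cytotoxicity above 50% in each of four replicates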;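 further: compound exposure lasted overnight at 37 °C before the ATP read; 0% = DMSO-treated cells and 100% = wells with no cells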
Active calls of the source: *; . = not tested or not shown.

SMILES	HCV NS3 hel inh	core dimer inh	Tb MetRS inh	Hep lipid drop	Lipid drop inh	AML12 cytotox	AML12 tox ATP
Cn1c(=O)c(=O)n(C)c2cc(N3CCCC3)c(NS(=O)(=O)c3ccc(Cl)cc3)cc21	-4	14	0	50*	8	-0.61	.
CC(=O)NC(=S)Nc1ccc2oc(=O)ccc2c1	10	-1	0	8	.	.	.
O=C1c2ccccc2C(c2nnnn2C2CCCCC2)N1CCc1ccc(O)cc1 (stereo not drawn)	.	.	-1	.	.	.	.
O=C1NC[C@@H](CCCCN2C[C@H](Cc3ccccc3)N(Cc3ccccc3)C(=O)C2=O)N(CCc2ccccc2)C1=O	.	.	-1	.	.	.	.
CCOC(=O)c1sc2cc([N+](=O)[O-])cc(SCCO)c2c1N	-2	-19	-1	52*	61*	-0.48	.
O=C(CSCC(=O)N1CCCCC1)Nc1nc(-c2ccccc2)c(-c2ccccc2)s1	-11	-89	0	89*	104*	-0.91	-2
CCCCn1c(=O)[nH]c(=O)c2c1nc(-c1ccc(C(F)(F)F)cc1)n2C	-14	0	0	18	.	.	.
CC1=NN(c2ccccc2)C(=O)/C1=C/C=C/c1ccccc1	9	12	0	2	.	.	.
C/C(=N\Nc1ccc(S(=O)(=O)Nc2ccccc2)cc1[N+](=O)[O-])c1ccc(N2CCOCC2)cc1	17	0	-1	51*	72*	-0.2	22
Cc1cc(C)cc(N(CC(=O)O)S(=O)(=O)c2c(C)noc2C)c1	2	3	0	58*	28	-0.91	.
COc1cccc(C(O)c2nc(-c3cccc(CO)c3)cs2)c1 (stereo not drawn)	.	.	0	.	.	.	.
CCOc1ccccc1Nc1nnc(SCC(=O)Nc2nc(-c3ccc(OC)cc3)cs2)s1	9	17	-1	91*	104*	0.27	6
Cc1ccc(NC(=O)CCC(=O)c2cccs2)cc1	0	3	-1	12	.	.	.
O=[N+]([O-])c1ccccc1NCCNc1ncc(C(F)(F)F)cc1Cl	3	-9	-1	13	.	.	.
O=C1CSC(=S)N1/N=C/c1cc(Br)c(O)c(Br)c1	31	-20	0	3	.	.	.
CCN(CC)S(=O)(=O)c1ccc(S(=O)(=O)N(CC(=O)Nc2ccccc2)Cc2ccco2)cc1	0	9	0	62*	96*	-0.42	11
CCN(CC)S(=O)(=O)c1ccc(N2C(=O)CC2(/C=C/c2ccccc2)C(=O)NC2CCCC2)cc1 (stereo not drawn)	1	29	-1	63*	74	0.43	.
COc1ccc(CCn2c(C)ccc2C)cc1OC	10	47*	.	18	.	.	.
O=[N+]([O-])c1cc(Cl)ccc1NCCNc1ncc(C(F)(F)F)cc1Cl	-15	3	-1	52*	44	0.6	.
COc1ccc(C(=O)OC(C)C(=O)Nc2cc(C(F)(F)F)ccc2Cl)c(OC)c1OC (stereo not drawn)	1	1	0	80*	107*	-0.28	0
Cc1cc(NC(=O)c2cc3ccccc3o2)cc(C)c1OCC(=O)N1CCOCC1	2	1	0	91*	107*	-0.82	34
Cc1ccccc1C(OCCN(C(C)C)C(C)C)c1ccccc1 (stereo not drawn)	-16	-3	-1	4	.	.	.
Cc1ccccc1OCC(=O)NCCCNC(=O)c1ccccn1	-3	8	-1	93*	10	-0.46	.
CC(C)CCNC(=O)c1ccc2c(c1)N(C)C(=O)c1ccccc1S2	-2	-1	-1	87*	87*	0.81	.
O=C(COC(=O)COc1ccc(Cl)cc1Cl)Nc1cccnc1Cl	0	-3	-1	50*	12	-1	.
SMILES	HCV NS3 hel inh	core dimer inh	Tb MetRS inh	Hep lipid drop	Lipid drop inh	AML12 cytotox	AML12 tox ATP
Cc1ccc(CNC(=O)c2ccc(N3CCC4(CC3)CC(c3ccccc3)=NO4)c(N)c2)cc1	-9	16	0	52*	89*	-0.92	20
O=[N+]([O-])c1ccccc1/C=C/C=N/Nc1ccc(S(=O)(=O)Nc2ccc(Cl)cc2)cc1[N+](=O)[O-]	-6	31	-1	60*	69	-0.46	10
O=C(CCC(=O)c1ccc(F)cc1)Nc1cccc(S(=O)(=O)Nc2cccc(Cl)c2)c1	-7	-6	0	51*	-39	0.023	.
O=C1CSC(c2cn(-c3ccccc3)nc2-c2ccccc2)N1Cc1ccco1 (stereo not drawn)	-2	10	0	61*	87*	-1.1	-21
CCOC(=O)CCCCCC(=O)Nc1ccc2c(c1)C(=O)N([C@H](C)CO)C[C@H](C)[C@H](CN(C)C(=O)C1CCCCC1)OCCCC[C@@H](C)O2	.	.	-1	.	.	.	.
Clc1ccc(OCCn2ccnc2)c(Cl)c1	16	-3	-1	-2	.	.	.
CCCCCn1c(=O)[nH]c2cc(C(=O)N3CCN(c4ccc(C(C)=O)cc4)CC3)ccc2c1=O	-9	8	-1	-2	.	.	.
CCOc1ncccc1C(=O)OC(C)C(=O)Nc1ccc(CC)cc1 (stereo not drawn)	-4	-8	0	53*	97*	-0.59	16
O=C1CC(N2CCC(c3nc4ccccc4o3)CC2)C(=O)N1c1ccc(Cl)cc1 (stereo not drawn)	1	.	.	.	.	.	.
C=CCOc1ccc(C=Nc2ccc(Cl)cc2)c(O)c1	-5	2	0	1	.	.	.
Cc1nn(Cc2ccc(F)cc2)c(C)c1NC(=O)C1c2ccccc2Oc2ccccc21	-27	2	0	62*	92*	-0.1	-1
O=C1/C(=C/c2ccco2)SC(=S)N1c1cccnc1	14	.	0	-3	.	.	.
C=CCn1c(SCc2nc3sc(C(=O)O)c(C)c3c(=O)[nH]2)nnc1-c1ccc(C(C)(C)C)cc1	16	11	0	10	.	.	.
Cc1csc(-c2cc(C(=O)NCc3ccc(F)cc3)n[nH]2)c1	.	.	0	.	.	.	.
COc1ccc(-c2csc(NNC3=NCCCCC3)n2)cc1	-15	-13	.	115*	112*	-0.25	32
Cc1ccc(CNC(=O)c2ccc(N3CCC4(CC3)CC(c3ccccc3)=NO4)c(NC(=O)c3ccc(Br)cc3)c2)cc1	1	7	0	73*	104*	0.66	-1
CCSc1c(-c2ccccc2)nc2c(C)cccc2c1C(=O)O	6	1	-1	-3	.	.	.
CC1CN(C(=O)COC(=O)/C=C/c2ccccc2)CC(C)O1 (stereo not drawn)	.	.	0	.	.	.	.
Cc1ccc(S(=O)(=O)N2CCCCC2)cc1C(=O)N(C)CCOc1ccccc1	-6	-4	0	62*	-9	1.8	.
